1 molecule from ChEMBL document CHEMBL1142935, “Discovery of Ecopladib, an indole inhibitor of cytosolic phospholipase A2alpha” (J Med Chem, 2007) can be followed below.

Calls of active or inactive are those of the source. The rule behind the calls is not given here.

In data set [1] the target is T1, Cytosolic phospholipase A2 beta (Homo sapiens) (UniProt P0C869).
T1 sequence (whole entry): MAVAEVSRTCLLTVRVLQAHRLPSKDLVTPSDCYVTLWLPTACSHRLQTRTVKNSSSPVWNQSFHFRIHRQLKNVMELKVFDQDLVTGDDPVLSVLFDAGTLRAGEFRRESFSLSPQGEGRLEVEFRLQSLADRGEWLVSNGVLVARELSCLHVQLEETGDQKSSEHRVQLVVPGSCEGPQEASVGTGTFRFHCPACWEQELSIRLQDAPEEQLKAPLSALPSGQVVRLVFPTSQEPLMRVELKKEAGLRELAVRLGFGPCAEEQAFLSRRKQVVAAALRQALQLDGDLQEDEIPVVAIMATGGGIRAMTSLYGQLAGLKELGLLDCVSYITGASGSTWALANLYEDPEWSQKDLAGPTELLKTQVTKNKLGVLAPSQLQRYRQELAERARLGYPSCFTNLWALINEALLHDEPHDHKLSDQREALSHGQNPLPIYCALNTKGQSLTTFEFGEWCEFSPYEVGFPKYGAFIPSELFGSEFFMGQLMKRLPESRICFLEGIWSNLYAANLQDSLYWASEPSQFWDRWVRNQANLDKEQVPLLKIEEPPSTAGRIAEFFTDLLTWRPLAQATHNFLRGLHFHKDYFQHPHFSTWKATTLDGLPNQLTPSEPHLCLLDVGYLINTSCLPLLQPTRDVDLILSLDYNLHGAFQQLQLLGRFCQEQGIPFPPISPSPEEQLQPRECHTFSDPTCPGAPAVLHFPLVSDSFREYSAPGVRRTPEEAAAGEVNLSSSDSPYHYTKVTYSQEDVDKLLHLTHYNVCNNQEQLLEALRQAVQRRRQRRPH
Kind of data set: Inhibition of cPLA2 beta in PAPC liposome at 1 uM. The essentials:
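Isoform selectivity tested with PAPC (1-palmitoyl-2-arachidonyl-sn-glycero-3-phosphocholine) liposome substrate assays for cPLA2β and cPLA2γ.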

The next data set is described as follows: in vivo. The following applies: Sprague-Dawley, rat, plasma, iv, 2 mg/kg.

A word on the clearance: it is a measure of how efficiently the substance is removed, as volume per time.

As to `O=C(O)c1ccc(OCCc2c(CCNS(=O)(=O)Cc3ccc(Cl)c(Cl)c3)n(C(c3ccccc3)c3ccccc3)c3ccc(Cl)cc23)cc1` [ECOPLADIB], the outcome in data set [1] was inactive. Further, in the data set “in vivo”, the clearance turned out to be 14 mL/min/kg.
